From paper PMC5589077 (ACS chemical neuroscience, 2015)
Several values for one entry are separate records, joined by “and”; a condition that tells them apart may be missing. Equal entries are not always repeated.

Experiments:
[1] = system: α6β2*- and α4β2*-nAChRs; settings: via activation of α6β2*- and α4β2*-nAChRs; cited from earlier work
[2] = system: α4α6β2-nAChRs; settings: cited from earlier work
[3] = system: ICR mice; test: conditioned place preference; assay type: in vivo, mouse
In short: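 Test compound given s.c. 15 min before conditioning, in an unbiased three-chamber CPP. Male ICR mice, 8–10 weeks old, n = 8 per group. Baseline day 1: 5 min habituation, 15 min test. Then 3 days of twice-daily 20 min sessions, ≥5 h apart; test on day 5. Score: drug-paired-side time after minus before conditioning; mean ± SEM, p < 0.05 versus vehicle.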

[4] = target: κ opioid receptor (Homo sapiens, UniProt P41145); test: off-target radioligand binding assay; settings: 10 μM
[5] = target: 5HT2A (Homo sapiens, UniProt P28223); test: off-target radioligand binding assay; settings: 10 μM
Chain of 5HT2A (P28223 whole entry): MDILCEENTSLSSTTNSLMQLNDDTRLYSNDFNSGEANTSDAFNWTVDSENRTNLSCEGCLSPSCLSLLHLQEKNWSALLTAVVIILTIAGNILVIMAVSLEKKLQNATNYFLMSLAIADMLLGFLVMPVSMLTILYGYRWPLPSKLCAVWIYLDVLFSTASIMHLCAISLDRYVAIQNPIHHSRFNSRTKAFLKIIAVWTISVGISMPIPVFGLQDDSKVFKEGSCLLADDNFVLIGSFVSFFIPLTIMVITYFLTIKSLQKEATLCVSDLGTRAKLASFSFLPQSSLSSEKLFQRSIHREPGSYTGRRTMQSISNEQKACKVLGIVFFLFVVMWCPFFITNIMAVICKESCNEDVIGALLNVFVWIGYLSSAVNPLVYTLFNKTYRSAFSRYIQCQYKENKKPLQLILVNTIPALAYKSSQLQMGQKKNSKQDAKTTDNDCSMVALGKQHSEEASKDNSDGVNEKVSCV

[6] = target: DAD3 (Homo sapiens, UniProt P35462); test: off-target radioligand binding assay; settings: 10 μM
[7] = target: 5HT1A (Homo sapiens, UniProt P08908); test: off-target radioligand binding assay; settings: 10 μM
[8] = target: 5HT2C (Homo sapiens, UniProt P28335); test: off-target radioligand binding assay; settings: 10 μM
[9] = system: mouse; settings: cited from earlier work; for activity in tail-flick test given intrathecally: intrathecally 10 μg/mouse
[10] = target: α4β2*-nAChR in α5KO (Mus musculus, UniProt O70174+Q9ERK7); assay type: cell-based; settings: for max (% nic) dopamine release, α4β2 in α5KO*: 10 μM (+) PHT or 100 μM (−) PHT compared to 10 μM nic response; for EC50: read-out: EC50 dopamine release, α4β2 in α5KO*, α5KO mice
Chain of α4β2*-nAChR in α5KO (O70174 31-629): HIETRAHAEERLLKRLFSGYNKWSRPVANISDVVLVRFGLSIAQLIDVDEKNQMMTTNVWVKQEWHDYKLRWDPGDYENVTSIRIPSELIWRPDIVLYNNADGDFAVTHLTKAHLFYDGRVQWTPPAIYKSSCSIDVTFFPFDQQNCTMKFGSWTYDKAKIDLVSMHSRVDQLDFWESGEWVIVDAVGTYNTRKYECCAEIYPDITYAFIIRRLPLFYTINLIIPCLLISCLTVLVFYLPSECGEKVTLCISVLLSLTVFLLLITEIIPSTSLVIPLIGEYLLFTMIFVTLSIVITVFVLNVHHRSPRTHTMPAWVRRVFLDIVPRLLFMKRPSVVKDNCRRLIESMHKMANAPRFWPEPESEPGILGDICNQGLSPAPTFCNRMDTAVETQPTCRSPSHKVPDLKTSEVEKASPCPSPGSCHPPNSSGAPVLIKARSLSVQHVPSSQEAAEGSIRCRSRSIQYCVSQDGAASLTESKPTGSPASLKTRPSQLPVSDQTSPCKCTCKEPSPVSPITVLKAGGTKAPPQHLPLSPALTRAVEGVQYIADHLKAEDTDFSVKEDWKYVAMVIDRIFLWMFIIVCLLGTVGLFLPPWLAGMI
Chain of α4β2*-nAChR in α5KO (Q9ERK7 26-501): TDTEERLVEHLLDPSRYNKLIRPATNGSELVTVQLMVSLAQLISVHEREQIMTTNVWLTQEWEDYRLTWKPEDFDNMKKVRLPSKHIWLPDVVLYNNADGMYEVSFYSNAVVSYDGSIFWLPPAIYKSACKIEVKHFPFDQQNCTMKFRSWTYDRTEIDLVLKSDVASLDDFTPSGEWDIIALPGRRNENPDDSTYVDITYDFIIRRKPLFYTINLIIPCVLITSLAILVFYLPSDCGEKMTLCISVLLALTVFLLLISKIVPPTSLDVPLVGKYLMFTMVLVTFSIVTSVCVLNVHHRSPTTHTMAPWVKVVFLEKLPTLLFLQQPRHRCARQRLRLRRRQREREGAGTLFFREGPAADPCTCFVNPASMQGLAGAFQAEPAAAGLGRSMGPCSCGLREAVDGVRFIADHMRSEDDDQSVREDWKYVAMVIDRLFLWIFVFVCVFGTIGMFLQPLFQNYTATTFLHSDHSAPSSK

[11] = target: SERT (Homo sapiens, UniProt P31645); test: off-target radioligand binding assay; settings: 10 μM
[12] = system: mouse; settings: cited from earlier work
[13] = target: DAD1 (Homo sapiens, UniProt P21728); test: off-target radioligand binding assay; settings: 10 μM
[14] = target: μ opioid receptor (Homo sapiens, UniProt P35372); test: off-target radioligand binding assay; settings: 10 μM
Chain of μ opioid receptor (P35372 whole entry): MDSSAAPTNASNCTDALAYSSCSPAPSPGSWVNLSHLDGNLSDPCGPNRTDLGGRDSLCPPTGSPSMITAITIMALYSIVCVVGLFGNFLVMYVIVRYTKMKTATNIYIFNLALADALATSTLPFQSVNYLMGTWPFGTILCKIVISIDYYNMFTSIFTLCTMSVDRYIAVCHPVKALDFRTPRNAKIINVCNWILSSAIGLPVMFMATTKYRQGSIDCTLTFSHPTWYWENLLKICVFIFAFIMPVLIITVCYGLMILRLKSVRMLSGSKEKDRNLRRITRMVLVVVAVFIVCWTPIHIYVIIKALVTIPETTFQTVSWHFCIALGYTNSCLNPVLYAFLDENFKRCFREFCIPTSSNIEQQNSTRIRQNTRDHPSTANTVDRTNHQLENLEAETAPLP

[15] = target: rat α3β4-nAChR (Rattus norvegicus, UniProt P04757+P12392); assay type: cell-based; settings: for antagonism (% of EC50 ACh remaining) α3β4: 100 μM compound, ACh 200 μM; for IC50: read-out: antagonism, IC50 α3β4, vs EC50 ACh 200 μM
Chain of rat α3β4-nAChR (P12392 21-495): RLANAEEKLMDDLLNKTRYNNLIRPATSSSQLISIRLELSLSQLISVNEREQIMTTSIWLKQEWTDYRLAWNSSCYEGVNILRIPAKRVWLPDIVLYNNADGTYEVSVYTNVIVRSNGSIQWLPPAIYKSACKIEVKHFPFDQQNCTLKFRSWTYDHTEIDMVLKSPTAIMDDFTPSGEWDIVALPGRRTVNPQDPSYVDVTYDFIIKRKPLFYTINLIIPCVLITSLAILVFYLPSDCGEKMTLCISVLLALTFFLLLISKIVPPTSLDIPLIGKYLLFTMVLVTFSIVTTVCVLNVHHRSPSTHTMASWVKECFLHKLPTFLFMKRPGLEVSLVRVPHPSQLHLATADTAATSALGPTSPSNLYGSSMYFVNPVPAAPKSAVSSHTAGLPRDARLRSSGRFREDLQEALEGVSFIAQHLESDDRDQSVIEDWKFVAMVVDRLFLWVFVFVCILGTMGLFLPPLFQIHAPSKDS
Chain of rat α3β4-nAChR (P04757 26-499): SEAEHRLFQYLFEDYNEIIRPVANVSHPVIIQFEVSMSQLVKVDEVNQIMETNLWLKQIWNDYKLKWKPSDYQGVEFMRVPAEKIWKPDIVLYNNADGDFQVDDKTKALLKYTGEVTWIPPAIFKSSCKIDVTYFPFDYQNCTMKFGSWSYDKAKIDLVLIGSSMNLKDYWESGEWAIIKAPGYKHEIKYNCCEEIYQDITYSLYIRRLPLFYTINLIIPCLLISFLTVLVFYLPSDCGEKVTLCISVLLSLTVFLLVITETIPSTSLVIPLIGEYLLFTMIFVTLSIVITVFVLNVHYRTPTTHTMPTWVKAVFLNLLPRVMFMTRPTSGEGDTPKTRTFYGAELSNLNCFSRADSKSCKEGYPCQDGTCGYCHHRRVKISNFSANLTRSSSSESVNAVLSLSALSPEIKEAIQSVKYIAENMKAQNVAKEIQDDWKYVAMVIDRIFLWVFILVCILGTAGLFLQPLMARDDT

[16] = target: rat α7-nAChR (Rattus norvegicus, UniProt Q05941); assay type: cell-based; settings: for antagonism (% of EC50 ACh remaining) α7: 100 μM compound, ACh 300 μM; for IC50: read-out: antagonism, IC50 α7, vs EC50 ACh 300 μM
Chain of rat α7-nAChR (Q05941 23-502): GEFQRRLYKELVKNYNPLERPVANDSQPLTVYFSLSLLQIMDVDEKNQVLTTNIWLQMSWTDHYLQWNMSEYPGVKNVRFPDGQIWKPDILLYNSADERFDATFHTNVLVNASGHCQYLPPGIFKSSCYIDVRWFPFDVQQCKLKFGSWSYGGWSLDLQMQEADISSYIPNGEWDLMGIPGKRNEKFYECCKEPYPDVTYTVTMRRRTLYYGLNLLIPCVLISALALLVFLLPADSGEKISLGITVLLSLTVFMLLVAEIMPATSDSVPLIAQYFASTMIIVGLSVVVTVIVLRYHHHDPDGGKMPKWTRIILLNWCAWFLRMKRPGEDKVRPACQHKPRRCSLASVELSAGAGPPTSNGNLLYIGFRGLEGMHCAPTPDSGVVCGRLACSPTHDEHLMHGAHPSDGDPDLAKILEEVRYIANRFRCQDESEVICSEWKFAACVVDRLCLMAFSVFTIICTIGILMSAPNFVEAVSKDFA

[17] = system: mouse; settings: cited from earlier work; remark: listed apart in the source
[18] = target: NET (Homo sapiens, UniProt P23975); test: off-target radioligand binding assay; settings: 10 μM
In short: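 Inhibition of specific [125I]RTI-55 binding to the norepinephrine transporter, with test compound at 10 μM. The screen was run by a NIDA drug-discovery program contractor.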

[19] = system: α4β2*-nAChR; assay type: cell-based, mouse; settings: for max (% nic) dopamine release, res α4β2: 10 μM (+) PHT or 100 μM (−) PHT compared to 10 μM nic response
Chain of α4β2*-nAChR (Q9ERK7 26-501): as the sequence (Q9ERK7 26-501) above
Chain of α4β2*-nAChR (O70174 31-629, further chain): as the sequence (O70174 31-629) above

[20] = target: δ opioid receptor (Homo sapiens, UniProt P41143); test: off-target radioligand binding assay; settings: 10 μM
[21] = target: T1, α6β2*-nAChR (Mus musculus, UniProt Q9ERK7+Q9R0W9); assay type: cell-based; settings: for max (% nic) dopamine release, sens α6β2: 10 μM (+) PHT or 100 μM (−) PHT compared to 10 μM nic response
T1 sequence (Q9ERK7 26-501): as the sequence (Q9ERK7 26-501) above
T1 sequence (Q9R0W9 26-494): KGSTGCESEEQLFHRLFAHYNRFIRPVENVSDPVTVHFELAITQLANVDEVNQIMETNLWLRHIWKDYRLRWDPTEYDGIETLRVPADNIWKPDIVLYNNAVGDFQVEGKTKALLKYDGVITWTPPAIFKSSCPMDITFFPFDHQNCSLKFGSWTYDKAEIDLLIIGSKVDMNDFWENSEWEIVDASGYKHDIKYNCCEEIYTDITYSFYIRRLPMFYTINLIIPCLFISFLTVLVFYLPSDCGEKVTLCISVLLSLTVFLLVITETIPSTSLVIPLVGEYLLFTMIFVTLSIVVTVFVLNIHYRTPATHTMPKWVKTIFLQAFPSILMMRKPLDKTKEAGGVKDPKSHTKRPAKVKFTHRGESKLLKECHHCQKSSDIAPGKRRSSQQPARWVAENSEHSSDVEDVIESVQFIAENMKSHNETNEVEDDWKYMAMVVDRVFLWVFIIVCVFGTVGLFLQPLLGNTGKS

[22] = target: DAD4 (Homo sapiens, UniProt P21917); test: off-target radioligand binding assay; settings: 10 μM
[23] = target: DAT (Homo sapiens, UniProt Q01959); test: off-target radioligand binding assay; settings: 10 μM
[24] = target: α6β2*-nAChR in α5KO (Mus musculus, UniProt Q9ERK7+Q9R0W9); assay type: cell-based; settings: for max (% nic) dopamine release, α6β2 in α5KO: 10 μM (+) PHT or 100 μM (−) PHT compared to 10 μM nic response; for EC50: read-out: EC50 dopamine release, α6β2 in α5KO, α5KO mice
Chain of α6β2*-nAChR in α5KO (Q9R0W9 26-494): as above
Chain of α6β2*-nAChR in α5KO (Q9ERK7 26-501): as the sequence (Q9ERK7 26-501) above

[25] = target: T1, α6β2*-nAChR; settings: read-out: binding Ki, α6β2; [125I]epibatidine; striatum and olfactory tubercle membranes from α4KO mice
[26] = system: nAChRs; settings: cited from earlier work; for Ki: read-out: Ki for inhibition of [3H]epibatidine binding to nAChRs
[27] = target: rat α4β2-nAChR (Rattus norvegicus, UniProt P09483+P12390); assay type: cell-based; settings: for antagonism (% of EC50 ACh remaining) α4β2: 100 μM compound, ACh 70 μM; for IC50: read-out: antagonism, IC50 α4β2, vs EC50 ACh 70 μM
Chain of rat α4β2-nAChR (P12390 25-500): as the sequence (Q9ERK7 26-501) above, with T350A, M371V, Q379R, A383T, L387P, M391V, I449V, S468P counted along it
Chain of rat α4β2-nAChR (P09483 31-630): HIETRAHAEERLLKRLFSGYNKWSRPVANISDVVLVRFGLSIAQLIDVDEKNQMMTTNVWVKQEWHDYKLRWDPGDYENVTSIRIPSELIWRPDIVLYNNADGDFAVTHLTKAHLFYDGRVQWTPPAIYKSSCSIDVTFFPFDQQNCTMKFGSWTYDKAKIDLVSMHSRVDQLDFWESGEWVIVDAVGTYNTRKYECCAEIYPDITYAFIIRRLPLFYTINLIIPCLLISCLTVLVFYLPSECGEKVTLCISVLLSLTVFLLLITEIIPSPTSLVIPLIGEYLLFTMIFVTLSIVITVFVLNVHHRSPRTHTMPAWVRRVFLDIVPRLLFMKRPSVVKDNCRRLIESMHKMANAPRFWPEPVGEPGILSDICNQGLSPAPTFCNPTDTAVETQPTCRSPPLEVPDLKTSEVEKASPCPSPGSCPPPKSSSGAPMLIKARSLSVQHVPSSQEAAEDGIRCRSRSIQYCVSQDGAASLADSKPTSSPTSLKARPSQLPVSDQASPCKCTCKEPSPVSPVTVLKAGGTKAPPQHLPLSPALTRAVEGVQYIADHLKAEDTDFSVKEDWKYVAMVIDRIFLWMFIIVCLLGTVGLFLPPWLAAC

[28] = target: DAD2 (Homo sapiens, UniProt P14416); test: off-target radioligand binding assay; settings: 10 μM
[29] = 62 receptor/enzyme screen; assay type: binding; settings: 10 μM
In short: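 Profiling in a 62-target radioligand and enzyme panel. Test compound was run at 100 nM and 10 000 nM, in duplicate. The work was done by a contractor to the NIDA Addiction Treatment Discovery Program.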

[30] = system: mouse; settings: cited from earlier work; remark: listed apart in the source
[31] = system: ICR mice; test: blockade of nicotine-induced CPP; assay type: in vivo, mouse; settings: 15 min before nicotine 0.5 mg/kg s.c.
In short: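 Male ICR mice, 8–10 weeks old, n = 8 per group, in an unbiased three-chamber CPP. Day 1: 5 min habituation, then a 15 min baseline, with the paired side randomised. Days 2–4: two 20 min sessions daily, ≥5 h apart, nicotine 0.5 mg/kg s.c. (saline, free base) versus saline. Test compound or vehicle s.c. 15 min before nicotine. Day 5 retest.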

[32] = system: α4β2-nAChR; settings: cited from earlier work
[33] = percentage of the Emax for acetylcholine

## Cc1ncccc1OC[C@@H]1CCCN1 [ABT-089, 2-Methyl-3-[(2S)-pyrrolidin-2-yl]methoxypyridine]
[1]
  effect on in vitro striatal DA release: increases in vitro striatal DA release

## CN1CCC[C@H]1c1cccnc1 [Nicotine, nicotine]
[2]
  partial agonist activity at α4α6β2-nAChRs: 70%

## Pyrido[3,4]homotropane [(+)-PHT]
[3]; 3 mg/kg s.c., 15 min before conditioning
  CPP scores: significantly increased
[4]
  activity in radioligand binding assay, κ opioid receptor: inactive
[5]
  activity in radioligand binding assay, 5HT2A: inactive
[6]
  activity in radioligand binding assay, DAD3: inactive
[7]
  activity in radioligand binding assay, 5HT1A: inactive
[8]
  activity in radioligand binding assay, 5HT2C: inactive
[9]
  activity in tail-flick test given intrathecally: no antinociceptive activity
[9]; mouse
  antinociceptive (agonist) activity in tail-flick test: no antinociceptive activity
[10]
  max (% nic) dopamine release, α4β2 in α5KO*: 13%
  EC50: 2 µM
[11]
  activity in radioligand binding assay, SERT: inactive
[12]
  activity in hypothermia test: weak activity
[13]
  activity in radioligand binding assay, DAD1: inactive
[14]
  activity in radioligand binding assay, μ opioid receptor: inactive
[15]
  antagonism (% of EC50 ACh remaining) α3β4: 93 ± 3%
  IC50: 242 ± 13 µM
[15]; [33]
  agonist activity α3β4 Emax (% ACh): 8.4 % ACh and 8.4 ± 0.5 % ACh
[15]; read-out: agonist activity α3β4 EC50, concentration–response curve
  EC50: 50 ± 6 µM
[16]
  antagonism (% of EC50 ACh remaining) α7: 87± 1%
  IC50: 720 ± 290 µM
[17]
  antinociceptive (agonist) activity in hot-plate test: no antinociceptive activity
[18]
  inhibition of specific [125I]RTI-55 binding to the NET: 61%
[19]
  max (% nic) dopamine release, res α4β2: 33%
[19]; wild type mice
  potency relative to (−)-PHT at the α4β2*-nAChR (DA release EC50): 10 fold
[20]
  activity in radioligand binding assay, δ opioid receptor: inactive
[21]
  max (% nic) dopamine release, sens α6β2: 94%
[21]; wild type mice
  potency relative to (−)-PHT at the α6β2*-nAChR (DA release EC50): 30 fold
[22]
  activity in radioligand binding assay, DAD4: inactive
[23]
  activity in radioligand binding assay, DAT: inactive
[24]
  max (% nic) dopamine release, α6β2 in α5KO: 125%
  EC50: 0.2 µM
[25]
  Ki: 0.028 µM
[26]
  affinity relative to (−)-PHT for inhibition of [3H]epibatidine binding: 266 times
  Ki: 0.00129 µM
[27]
  agonist potency at α4β2-nAChR compared to α3β4-nAChR (EC50 comparison): 12 fold
  antagonist selectivity for α4β2- relative to α3β4-nAChR (IC50 comparison): 15 fold
  antagonist selectivity for α4β2- relative to α7-nAChR (IC50 comparison): 45 fold
  antagonism (% of EC50 ACh remaining) α4β2: 17 ± 3%
  IC50: 16 ± 3 µM
[27]; [33]
  agonist activity α4β2 Emax (% ACh): 4.6 % ACh and 4.6 ± 0.4 % ACh
[27]; read-out: agonist activity α4β2 EC50, concentration–response curve
  EC50: 4 ± 1 µM
[28]
  activity in radioligand binding assay, DAD2: inactive
[29]
  activity at off site targets in 62 receptor/enzyme screen (NovaScreen): inactive
[30]
  activity in locomotor-activity test: weak activity
[31]; pretreatment 1 mg/kg
  preference scores in comparison to nicotine alone: significantly reduced
[32]; read-out: EC50 at α4β2-nAChR
  EC50: 5.5 µM
[32]; versus full agonist acetylcholine (1 mM)
  intrinsic activity at α4β2-nAChR: 17%

## Pyrido[3,4]homotropane [(−)-PHT]
[3]; all doses tested, s.c.
  induction of significant preference in the CPP test: ineffective
[4]
  activity in radioligand binding assay, κ opioid receptor: inactive
[5]
  activity in radioligand binding assay, 5HT2A: inactive
[6]
  activity in radioligand binding assay, DAD3: inactive
[7]
  activity in radioligand binding assay, 5HT1A: inactive
[8]
  activity in radioligand binding assay, 5HT2C: inactive
[9]
  activity in tail-flick test given intrathecally: inactive
[9]; mouse
  AD50, antagonism of nicotine-induced antinociception in the tail-flick test: 0.07 µg/kg
  antinociceptive (agonist) activity in tail-flick test: inactive
[10]
  max (% nic) dopamine release, α4β2 in α5KO*: 10%
  EC50: 0.7 µM
[11]
  activity in radioligand binding assay, SERT: inactive
[12]
  activity in hypothermia test: inactive
[13]
  activity in radioligand binding assay, DAD1: inactive
[14]
  activity in radioligand binding assay, μ opioid receptor: inactive
[15]
  antagonist selectivity for α3β4- relative to α4β2-nAChR: 3 fold
  antagonist selectivity for α3β4- relative to α7-nAChR: 11 fold
  antagonism (% of EC50 ACh remaining) α3β4: 32 ± 3%
  IC50: 33 ± 6 µM
[16]
  antagonism (% of EC50 ACh remaining) α7: 84± 10%
  IC50: 353 ± 34 µM
[17]
  AD50, antagonism of antinociceptive effects of nicotine in the hot-plate test: 0.8 µg/kg
  antinociceptive (agonist) activity in hot-plate test: inactive
[18]
  activity in radioligand binding assay, NET: inactive
[19]
  max (% nic) dopamine release, res α4β2: 17%
[20]
  activity in radioligand binding assay, δ opioid receptor: inactive
[21]
  max (% nic) dopamine release, sens α6β2: 109%
[22]
  activity in radioligand binding assay, DAD4: inactive
[23]
  activity in radioligand binding assay, DAT: inactive
[24]
  max (% nic) dopamine release, α6β2 in α5KO: 96%
  EC50: 2 µM
[25]
  Ki: 0.629 µM
[26]
  Ki: 0.346 µM
[27]
  antagonism (% of EC50 ACh remaining) α4β2: 41 ± 4%
  IC50: 99 ± 13 µM
[28]
  activity in radioligand binding assay, DAD2: inactive
[29]
  activity at off site targets in 62 receptor/enzyme screen (NovaScreen): inactive
[30]
  activity in locomotor-activity test: inactive
[31]; pretreatment 0.05 mg/kg
  blockade of nicotine-induced CPP: completely preventing nicotine preference
[32]
  activation of currents at α4β2-nAChR: did not activate currents

## Pyrido[3,4]homotropane [PHT]
[26]
  Ki: 0.0062 µM
